In ChEMBL document CHEMBL2413018, “Nonclassical antifolates, part 4. 5-(2-aminothiazol-4-yl)-4-phenyl-4H-1,2,4-triazole-3-thiols as a new class of DHFR inhibitors: synthesis, biological evaluation and molecular modeling study” (Eur J Med Chem, 2013):
Converted amounts (≈) assume the structure as drawn.

What was measured:
Pseudomonas aeruginosa [1] = test: Antibacterial activity against Pseudomonas aeruginosa at 200 ug/disc after 24 hrs by agar disc-diffusion method; type: functional; conditions: for zone of inhibition at 200 µg/disc: read-out: DIZ
Summary of the method: (§1)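 Disc diffusion on Müller-Hinton agar. 8 mm filter-paper discs carried test solution in DMSO at 200 µg/disc and were placed on agar pre-inoculated with each bacterium. Incubated at 37 °C; inhibition zone diameter measured after 24 h. DMSO solvent control.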

Candida albicans = test: Antifungal activity against Candida albicans at 200 ug/disc after 48 hrs by agar disc-diffusion method; type: functional; conditions: read-out: DIZ
Summary of the method: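 Disc diffusion for Candida albicans on Müller-Hinton agar. 8 mm discs loaded at 200 µg/disc from DMSO, with clotrimazole 200 µg/disc as reference. Plates held at 25 °C for 48 h, then growth-inhibition zone diameter measured in mm.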

Escherichia coli [2] = test: Antibacterial activity against Escherichia coli at 200 ug/disc after 24 hrs by agar disc-diffusion method; type: functional; conditions: for zone of inhibition at 200 µg/disc: read-out: DIZ; summary of the method: as §1
Bacillus subtilis [3] = test: Antibacterial activity against Bacillus subtilis at 200 ug/disc after 24 hrs by agar disc-diffusion method; type: functional; conditions: for zone of inhibition at 200 µg/disc: read-out: DIZ; summary of the method: as §1
Staphylococcus aureus [4] = test: Antibacterial activity against Staphylococcus aureus at 200 ug/disc after 24 hrs by agar disc-diffusion method; type: functional; conditions: for zone of inhibition at 200 µg/disc: read-out: DIZ; summary of the method: as §1
Dihydrofolate reductase = molecular target: T1, Dihydrofolate reductase (Bos taurus, UniProt P00376); test: Inhibition of bovine liver DHFR measured every 1 min for 10 mins
T1 sequence (P00376 whole entry): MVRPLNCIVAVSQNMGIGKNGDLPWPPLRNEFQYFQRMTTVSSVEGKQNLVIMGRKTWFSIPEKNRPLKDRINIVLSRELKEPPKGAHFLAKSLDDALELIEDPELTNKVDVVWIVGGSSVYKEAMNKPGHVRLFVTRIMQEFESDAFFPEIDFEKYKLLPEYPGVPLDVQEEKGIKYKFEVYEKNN

Schistosoma mansoni = test: Antischistosomal activity against Schistosoma mansoni assessed as mortality at 50 ug/ml after 24 hrs by microscopic analysis; type: functional
Summary of the method: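 Adult worms, 3 male plus 3 female per well, triplicate wells. Compounds in DMSO, 0.5% DMSO as negative control, praziquantel 0.1 µg/ml as positive control. Incubated 37 °C for 24 h, then scored under a dissecting microscope. Worms motionless for at least 1 min, coiled and darkened, counted dead. Activity given as % dead worms per well.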

Pseudomonas aeruginosa [5] = test: Antibacterial activity against Pseudomonas aeruginosa after 24 hrs by microdilution susceptibility method; type: functional
Escherichia coli [6] = test: Antibacterial activity against Escherichia coli after 24 hrs by microdilution susceptibility method
Bacillus subtilis [7] = test: Antibacterial activity against Bacillus subtilis after 24 hrs by microdilution susceptibility method; type: functional
Summary of the method: (§2)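 Microdilution in Müller-Hinton broth. Compounds dissolved in DMSO at 64 µg/mL, then twofold dilutions from 64 down to 0.125 µg/ml. Inoculum 10^6 CFU/ml. Plates held 24 h at 37 °C. MIC taken as the lowest concentration giving no visible growth by eye.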

Staphylococcus aureus [8] = test: Antibacterial activity against Staphylococcus aureus after 24 hrs by microdilution susceptibility method; type: functional; summary of the method: as §2
A549 = test: Cytotoxicity against human A549 cells after 48 hrs by MTT assay; type: functional; conditions: A549, 48 h, read-out: LC50 (the source's name)
Summary of the method: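 A549 cells grown in DMEM with 1% antibiotic-antimycotic and 1% L-glutamine at 37 °C, 5% CO2, seeded at 10 x 10^3 cells/well for 24 h. Exposed in serum-free medium to 0.78–100 µM for 48 h, then MTT added for 4 h and dissolved overnight in 10% SDS.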

HepG2 = test: Cytotoxicity against human HepG2 cells after 48 hrs by MTT assay; type: functional; conditions: HepG2, 48 h, read-out: LC50 (the source's name)
Summary of the method: (§3)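 HCT116, HepG2 and MCF7 cells grown in RPMI 1640 with 1% antibiotic-antimycotic and 1% L-glutamine at 37 °C, 5% CO2, seeded at 10 x 10^3 cells/well for 24 h. Exposed in serum-free medium to 0.78–100 µM for 48 h, then MTT added for 4 h and dissolved overnight in 10% SDS.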

MCF7 = test: Cytotoxicity against human MCF7 cells after 48 hrs by MTT assay; type: functional; conditions: MCF7, 48 h, read-out: LC50 (the source's name); summary of the method: as §3
HCT-116 = test: Cytotoxicity against human HCT116 cells after 48 hrs by MTT assay; type: functional; conditions: HCT-116, 48 h, read-out: LC50 (the source's name); summary of the method: as §3

| Molecule | zone of inhibition at 200 µg/disc (Pseudomonas aeruginosa [1]) [mm] | zone of inhibition at 200 µg/disc (Candida albicans) [mm] | zone of inhibition at 200 µg/disc (Escherichia coli [2]) [mm] | zone of inhibition at 200 µg/disc (Bacillus subtilis [3]) [mm] | zone of inhibition at 200 µg/disc (Staphylococcus aureus [4]) [mm] | IC50 (Dihydrofolate reductase) [µM] | mortality at 50 µg/mL (Schistosoma mansoni) [%] | MIC (Bacillus subtilis [7]) [µg/mL] | other results |
| --- | --- | --- | --- | --- | --- | --- | --- | --- | --- |
| COc1ccc(-n2c(S)nnc2-c2csc(N)n2)cc1 | 8 | 8 | 8 | 12 | 8 | 21 | – | – | – |
| Clc1ccccc1C(c1ccccc1)(c1ccccc1)n1ccnc1 [CLOTRIMAZOLE] | – | 21 | – | – | – | – | – | – | – |
| Nc1nc(-c2nnc(S)n2-c2ccc(Oc3ccccc3)cc2)cs1 | 16 | 14 | 20 | 32 | 28 | – | 55.6 | 0.5 (≈ 1.36 µM) | MIC (Pseudomonas aeruginosa [5]): 1 µg/mL (≈ 2.72 µM); MIC (Escherichia coli [6]): 0.5 µg/mL (≈ 1.36 µM); MIC (Staphylococcus aureus [8]): 0.5 µg/mL (≈ 1.36 µM) |
| CC(=O)N(C(C)=O)c1nc(-c2nnc(S)n2-c2ccc(Oc3ccccc3)cc2)cs1 | 8 | 8 | 8 | 20 | 18 | 15 | 100 | 2 (≈ 4.43 µM) | MIC (Staphylococcus aureus [8]): 4 µg/mL (≈ 8.86 µM) |
| O=C(O)c1cn(C2CC2)c2cc(N3CCNCC3)c(F)cc2c1=O [CIPROFLOXACIN] | 36 | – | 38 | 35 | 32 | – | – | 0.5 (≈ 1.51 µM) | MIC (Pseudomonas aeruginosa [5]): 1 µg/mL (≈ 3.02 µM); MIC (Staphylococcus aureus [8]): 0.5 µg/mL (≈ 1.51 µM) |
| COc1ccc(-n2c(S)nnc2-c2csc(N(C(C)=O)C(C)=O)n2)cc1 | 8 | 8 | 8 | 14 | 12 | 5 | 6 | – | CC50 (A549): 35.4 µM |
| GENTAMICIN | – | – | – | – | – | – | – | 2 | MIC (Pseudomonas aeruginosa [5]): 1 µg/mL; MIC (Staphylococcus aureus [8]): 2 µg/mL; inhibition zone (IZ) (Pseudomonas aeruginosa [1]): 19 mm; inhibition zone (IZ) (Escherichia coli [2]): 20.8 mm; inhibition zone (IZ) (Bacillus subtilis [3]): 25 mm; inhibition zone (IZ) (Staphylococcus aureus [4]): 26.5 mm |
| CC(=O)N(C(C)=O)c1nc(-c2nnc(S)n2-c2ccc(Cl)cc2)cs1 | 8 | 8 | 8 | 21 | 16 | 10 | – | 4 (≈ 10.2 µM) | CC50 (HepG2): 29.1 µM; MIC (Staphylococcus aureus [8]): 4 µg/mL (≈ 10.2 µM) |
| COc1ccccc1-n1c(S)nnc1-c1csc(N)n1 | 8 | 8 | 15 | 16 | 12 | 24 | – | 4 (≈ 13.1 µM) | MIC (Escherichia coli [6]): 8 µg/mL (≈ 26.2 µM) |
| O=C(C1CCCCC1)N1CC(=O)N2CCc3ccccc3C2C1 (centres undefined) [PRAZIQUANTEL] | – | – | – | – | – | – | 100 | – | – |
| COc1ccc(-n2c(S)nnc2-c2csc(N(C(C)=O)C(C)=O)n2)c(OC)c1 | 8 | 8 | 8 | 8 | 8 | 8 | 0 | – | – |
| COc1cccc2c1C(=O)c1c(O)c3c(c(O)c1C2=O)C[C@@](O)(C(=O)CO)C[C@@H]3O[C@H]1C[C@H](N)[C@H](O)[C@H](C)O1 [DOXORUBICIN] | – | – | – | – | – | – | – | – | CC50 (MCF7): 26.1 µM; CC50 (HepG2): 21.4 µM; CC50 (HCT-116): 37.7 µM; CC50 (A549): 28.3 µM |
| COc1ccccc1-n1c(S)nnc1-c1csc(N(C(C)=O)C(C)=O)n1 | 8 | 8 | 16 | 20 | 8 | – | – | 4 (≈ 10.3 µM) | MIC (Escherichia coli [6]): 0.8 µg/mL (≈ 2.05 µM) |
| Nc1nc(-c2nnc(S)n2-c2ccccc2)cs1 | 8 | 8 | 8 | 8 | 8 | – | 16.6 | – | – |
| Nc1nc(-c2nnc(S)n2-c2ccc(Cl)cc2)cs1 | 8 | 12 | 8 | 12 | 8 | 18 | 5 | – | – |
| Cc1ccc(-n2c(S)nnc2-c2csc(N)n2)cc1 | 8 | 8 | 8 | 8 | 8 | 24 | 10.5 | – | – |
| CN(Cc1cnc2nc(N)nc(N)c2n1)c1ccc(C(=O)N[C@@H](CCC(=O)O)C(=O)O)cc1 [METHOTREXATE] | 8 | 8 | 8 | 8 | 8 | – | – | – | – |
| CC(=O)N(C(C)=O)c1nc(-c2nnc(S)n2-c2ccccc2)cs1 | 8 | 8 | 8 | 8 | 8 | 35 | – | – | CC50 (A549): 33.2 µM |
| CC(=O)N(C(C)=O)c1nc(-c2nnc(S)n2-c2ccc(C)cc2)cs1 | 8 | 8 | 8 | 8 | 8 | – | – | – | CC50 (MCF7): 23.8 µM; CC50 (HepG2): 18.9 µM; CC50 (A549): 25 µM |
